Results as given in ChEMBL document CHEMBL1146609, “Synthesis of water-soluble prodrugs of BMS-191011: a maxi-K channel opener targeted for post-stroke neuroprotection” (Bioorg Med Chem Lett, 2003).
Converted amounts (≈) assume the structure as drawn. “And” between values parts separate entries of the source, which are not always exact repeats. Equal entries are not always repeated. Each block holds one compound with its values, some of them ahead of it.

What was measured:
[1] = Solubility in water at 5.5 pH; assay type: physicochemical; conditions: pH 5.5, read-out: S
How it was run: (§1)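 Aqueous solubility (mg/mL), measured with the pH of the resulting solution recorded.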

[2] = species: Rattus norvegicus; experiment: Percentage converted to BMS-191011 after 30 min incubation in rat plasma at 37 degree C; assay type: ADME, organism-based; conditions: 0.5 h
How it was run: (§2)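 Prodrug was incubated in rat plasma for 30 min at 37 °C. The percentage converted to the parent BMS-191011 was then determined.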

[3] = Solubility in water at 7.2 pH; assay type: physicochemical; conditions: pH 7.2, read-out: S; how it was run: as §1
[4] = tested on: Rattus norvegicus; experiment: Percent reduction of neocortical infract volume in 28 rats after IV administration (2h post MCA)at a dose of […]; assay type: functional
How it was run: (§3)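 Rat MCA occlusion model. Neocortical infarct volume was compared with vehicle controls (2% DMSO/98% propylene glycol) in the same study. Statistics by ANOVA with Dunnett's t-test, p<0.05; 28–29 animals per group.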

[5] = […] expressed as percentage of compound remains at 24 hr in PEG400/Water, 1:1; assay type: ADME, organism-based; conditions: read-out: Prodrug remains
How it was run: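 Chemical stability in PEG400/water (1:1) solution, given as the percentage of prodrug remaining after 24 h.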

[6] = tested on: Rattus norvegicus; experiment: Percent reduction of neocortical infract volume in 29 rats after IV administration (2h post MCA)at a dose of […]; assay type: functional; how it was run: as §3
[7] = tested on: Rattus norvegicus; experiment: Percent reduction of neocortical infract volume in 28 rats after IV administration (2h post MCA) at a dose of […]; assay type: functional; how it was run: as §3
[8] = Volume distribution was determined; assay type: ADME, organism-based; conditions: rat, in vivo; read-out: Vdss
How it was run: (§4)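 Male SD rats (N=3) given prodrug by IV infusion at 1.7 mg/kg (equivalent to 1 mg/kg parent), vehicle PEG-400/water 1:1. Blood samples were mixed at once with an equal volume of water, quenched with four volumes of acetonitrile and stored at -20 °C. Prodrug and parent were measured by two separate LC/MS/MS assays. Mean ±SD.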

[9] = Plasma clearance was determined; assay type: ADME, organism-based; conditions: rat; how it was run: as §4
[10] = Solubility in deionized water; assay type: physicochemical; conditions: read-out: S
How it was run: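 Solubility of the prodrug (mg/mL) in deionized water.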

[11] = t1/2 (apparent elimination)of the compound was determined; assay type: ADME, organism-based; conditions: rat, in vivo; how it was run: as §4
[12] = Area under curve was determined; assay type: ADME, organism-based; conditions: rat, in vivo; how it was run: as §4
[13] = Solubility in water at 7.5 pH; assay type: physicochemical; conditions: pH 7.5, read-out: S
[14] = species: Rattus norvegicus; experiment: […] expressed as percentage of compound remains at 24 hr in PEG400/Water, 1:1; Not stable; assay type: ADME, organism-based
[15] = Solubility in water at 2.4 pH; assay type: physicochemical; conditions: pH 2.4, read-out: S
[16] = species: Rattus norvegicus; experiment: Percentage converted to BMS-191011 after 30 min incubation in rat plasma at 37 degree C; Converted to an unknown compound; assay type: ADME, organism-based; conditions: 0.5 h; how it was run: as §2
[17] = Solubility in water at 4.2 pH; assay type: physicochemical; conditions: pH 4.2, read-out: S; how it was run: as §1
[18] = Solubility in water at 7.0 pH; assay type: physicochemical; conditions: pH 7, read-out: S
[19] = Solubility in water at 8.4 pH; assay type: physicochemical; conditions: pH 8.4

SMILES: O=c1oc(-c2ccc(C(F)(F)F)cc2)nn1Cc1cc(Cl)ccc1OP(=O)(O)O
solubility [1]: 4900 µg/mL (≈ 10.9 mM)
Conversion [2]: 0%
solubility [3]: 14600 µg/mL (≈ 32.4 mM)

SMILES: CS(=O)(=O)[O-].C[N+](C)(C)CCCC(=O)OCOc1ccc(Cl)cc1Cn1nc(-c2ccc(C(F)(F)F)cc2)oc1=O
Reduction [4]: -14% and -12% and -17%
remaining at 24 h [5]: > 97%
Reduction [6]: -16%
Reduction [7]: -13%
Vd [8]: 2.6 L/kg
clearance [9]: 22.9 mL/min/kg
Conversion [2]: > 80%
solubility [10]: > 25000 µg/mL
half-life [11]: 2.7 h
AUC [12]: 1260 ng·h/mL

SMILES: CS(=O)(=O)[O-].C[N+](C)(C)CCOC(=O)Oc1ccc(Cl)cc1Cn1nc(-c2ccc(C(F)(F)F)cc2)oc1=O
remaining at 24 h [5]: 72%
Conversion [2]: 100%

solubility [13]: 4 µg/mL (≈ 0.00762 mM)
Prodrug remains [14]: Not stable
solubility [15]: 55 µg/mL (≈ 0.105 mM)
SMILES: O=C(OCOP(=O)(O)O)Oc1ccc(Cl)cc1Cn1nc(-c2ccc(C(F)(F)F)cc2)oc1=O

SMILES: CS(=O)(=O)[O-].C[N+](C)(C)CCCC(=O)Oc1ccc(Cl)cc1Cn1nc(-c2ccc(C(F)(F)F)cc2)oc1=O
remaining at 24 h [5]: > 90%
Conversion [2]: 95%
solubility [10]: > 4000 µg/mL

SMILES: CS(=O)(=O)[O-].C[N+](C)(C)CC(=O)c1ccc(Cl)cc1Cn1nc(-c2ccc(C(F)(F)F)cc2)oc1=O
remaining at 24 h [5]: > 90%

half-life [11]: 1.2 h
AUC [12]: 52.4 ng·h/mL
SMILES: O=c1oc(-c2ccc(C(F)(F)F)cc2)nn1Cc1cc(Cl)ccc1O

SMILES: CS(=O)(=O)[O-].C[N+](C)(C)CCC(=O)Oc1ccc(Cl)cc1Cn1nc(-c2ccc(C(F)(F)F)cc2)oc1=O
remaining at 24 h [5]: > 90%
Conversion [2]: 100%
solubility [10]: > 4000 µg/mL

SMILES: CS(=O)(=O)[O-].C[N+](C)(C)CC(=O)OCOc1ccc(Cl)cc1Cn1nc(-c2ccc(C(F)(F)F)cc2)oc1=O
Conversion [16]: Converted to an unknown compound
solubility [17]: 4500 µg/mL

solubility [18]: 6100 µg/mL (≈ 12.7 mM)
Prodrug remains [14]: Not stable
solubility [19]: > 16000 µg/mL
SMILES: O=c1oc(-c2ccc(C(F)(F)F)cc2)nn1Cc1cc(Cl)ccc1OCOP(=O)(O)O
